This note sets out measurements from ChEMBL document CHEMBL2311384, “Probing the steric requirements of the γ-aminobutyric acid aminotransferase active site with fluorinated analogues of vigabatrin” (Bioorg Med Chem, 2013).

For assay [1], the target named is 4-aminobutyrate aminotransferase, mitochondrial (Sus scrofa, UniProt P80147). Kind of assay: Reversible inhibition of pig brain GABA-AT using GABA as substrate. In a few lines:
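Pig brain GABA-AT, purified in-house, mixed with excess SSADH (from GABase), then inhibitor at several concentrations added in assay buffer: 87 mM potassium pyrophosphate pH 8.6, 6 mM GABA, 5 mM α-ketoglutarate, 1.25 mM NADP+, 3.3 mM β-mercaptoethanol. Rate read directly without preincubation as NADPH absorbance at 340 nm. IC50 from concentration-response fit; Ki via Cheng-Prusoff.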

Assay [2] has as its target 4-aminobutyrate aminotransferase, mitochondrial (Sus scrofa) (UniProt P80147). Description: Activity at pig brain GABA-AT assessed as glutamate production at 3 mM preincubated for 20 mins relative to GABA. In a few lines:
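GABA-AT purified from pig brain; substrate tested as turnover substrate in 100 mM potassium pyrophosphate pH 8.6 with α-ketoglutarate; glutamate formed detected by glutamate oxidase/horseradish peroxidase/Amplex Red fluorescence (ex 530, em 590 nm); scaled to glutamate standard curve (0–10 µM); highest rates, between 15 and 25 min, used.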

Assay [3] shares this target. Kind of assay: Time dependent inhibition of pig brain GABA-AT using GABA as substrate at 5 mM up to 150 mins. In a few lines:
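Pig brain GABA-AT in 100 mM potassium phosphate pH 7.0 preincubated at 25 °C with β-mercaptoethanol, α-ketoglutarate and compound (5 mM final); aliquots taken at time points into assay solution (GABA, α-ketoglutarate, NADP+, pH 8.6) with excess SSADH; remaining activity from 340 nm NADPH absorbance rate.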

Assay [4] shares this target. Kind of assay: Reversible inhibition of pig brain GABA-AT using GABA as substrate at 23 mM.

Broadly, the pKi is the Ki on a negative log10 scale, so that one unit is a factor of ten. A high value points to a low Ki.

SMILES strings stand for the structures. pKi: −log10 of the molar value. Active and inactive are the calls of the source. The rule behind the calls is not given here.

4-aminobutyrate aminotransferase, mitochondrial (Sus scrofa), sequence (P80147 whole entry): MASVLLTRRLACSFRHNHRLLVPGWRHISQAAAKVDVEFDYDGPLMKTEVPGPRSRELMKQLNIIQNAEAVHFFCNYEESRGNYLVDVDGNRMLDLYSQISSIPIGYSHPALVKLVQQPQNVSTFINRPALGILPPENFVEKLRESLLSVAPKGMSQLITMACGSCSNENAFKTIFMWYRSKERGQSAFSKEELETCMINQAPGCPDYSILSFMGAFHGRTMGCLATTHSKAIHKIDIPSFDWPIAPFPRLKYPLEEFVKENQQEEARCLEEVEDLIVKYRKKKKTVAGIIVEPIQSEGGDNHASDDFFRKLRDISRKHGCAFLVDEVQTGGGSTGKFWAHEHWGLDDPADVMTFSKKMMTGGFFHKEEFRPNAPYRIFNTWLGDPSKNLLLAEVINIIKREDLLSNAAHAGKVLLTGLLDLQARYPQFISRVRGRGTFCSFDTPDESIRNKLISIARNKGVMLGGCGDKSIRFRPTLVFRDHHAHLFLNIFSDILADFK
4-aminobutyrate aminotransferase, mitochondrial, sequence (P80147 whole entry): as above

`N[C@@H]1C=C[C@H](C(=O)O)C1`: in assay [1], the pKi is 4.40.

On to `C[C@H](F)[C@@H](N)CCC(=O)O`, for which the Activity in assay [2] stood at 0.11%. For the same compound, the inhibition result in assay [3] and in assay [4] was “inactive” in each case.

Take `C[C@@H](F)[C@H](N)CCC(=O)O`: the Activity in assay [2] is 0.02%. The inhibition result in assay [3] and in assay [4] was “inactive” throughout.

As to `C[C@@H](F)[C@@H](N)CCC(=O)O`, the Activity in assay [2] was 0.32%. Further, the inhibition entry in assay [3] and in assay [4] was “inactive” each time.
